# Published values of several laboratories.
# Each line is one published result; the experiments were not run side by side.
# Observed: cell growth or viability
Structure (SMILES),cell line,technique,tested at,time,quantity,value
NCCC(=O)Nc1ccccc1/N=c1\cc(-c2ccc3c(c2)OCO3)oc2ccccc12,MCF7,CCK-8,1 µM,,inhibition,-5.6%
COc1ccc(NC(=O)Nc2cccc(-c3cn(Cc4ccc(C)cc4)nn3)c2)cc1,MCF7,CCK-8,50 µM,48 h,viability,104%
COc1ccc2/c(=N/c3ccccc3NC(=O)[C@H](C)N)cc(-c3ccc4c(c3)OCCO4)oc2c1,MCF7,CCK-8,1 µM,,inhibition,8.55%
COc1ccc(NC(=O)Nc2ccc(-c3cn(Cc4ccc(Br)cc4)nn3)cc2)cc1,MCF7,CCK-8,50 µM,48 h,viability,98.4%
NCCC(=O)Nc1ccccc1/N=c1\cc(-c2ccc3nc(N)oc3c2)oc2ccccc12,MCF7,CCK-8,1 µM,,inhibition,46%
O=C(Nc1ccc(Cl)cc1)Nc1cccc(-c2cn(Cc3cccc(Br)c3)nn2)c1,MCF7,CCK-8,50 µM,72 h,viability,72.8%
Cc1n[nH]c2ccc3nc(-c4ccc(C(=O)NCCN(C)C)cc4)c4c(c3c12)CCCC4,NOMO-1,,,72 h,GI50,1060 nM
COc1ccc2/c(=N/c3ccccc3NC(=O)CN)cc(-c3ccc4c(c3)OCCO4)oc2c1,MCF7,CCK-8,1 µM,,inhibition,9.77%
CCc1nc(C(N)=O)c(Nc2ccc(N3CCC(N4CCN(C)CC4)CC3)c(OC)c2)nc1NC1CCOCC1,NOMO-1,,,72 h,GI50,2540 nM
COc1ccc2/c(=N/c3ccccc3NC(=O)[C@@H](N)CO)cc(-c3ccc4c(c3)OCCO4)oc2c1,MCF7,CCK-8,1 µM,,inhibition,8.55%
C[C@H](Nc1ccc2c(c1)OCCn1cc(N3C(=O)OC[C@H]3C(F)F)nc1-2)C(N)=O,HCC1954,ATP luminescence,,5 days,EC50,155 nM
Cc1n[nH]c2ccc3nc(-c4ccc(C(=O)NCCN(C)C)cc4F)c4c(c3c12)CCCC4,NOMO-1,,,72 h,GI50,292 nM
O=C(Nc1ccc(Cl)cc1)Nc1ccc(-c2cn(Cc3ccc(Cl)cc3)nn2)cc1,MCF7,CCK-8,50 µM,48 h,viability,94.6%
COc1ccc(NC(=O)Nc2cccc(-c3cn(Cc4ccccc4C)nn3)c2)cc1,MCF7,CCK-8,50 µM,72 h,viability,72.3%
Nc1nc2ccc(-c3c/c(=N\c4ccccc4NC(=O)C4CCNC4)c4ccccc4o3)cc2o1 (stereo not shown),MCF7,CCK-8,1 µM,,inhibition,11.6%
Cc1ccccc1Cn1cc(-c2cccc(NC(=O)Nc3ccc(F)cc3)c2)nn1,MCF7,CCK-8,50 µM,72 h,viability,58.8%
O=C(C[C@@H](C(F)F)n1ccc(F)n1)N1CCC(O)(Cn2cnc3c(cnn3-c3ccc(F)cc3)c2=O)CC1,CAPAN-1,SRB,9.145 nM,5 days,viability,94.6%
O=C(Nc1ccc(Cl)cc1)Nc1cccc(-c2cn(Cc3ccc(Cl)cc3)nn2)c1,MCF7,CCK-8,50 µM,48 h,viability,104%
COc1ccc(NC(=O)Nc2cccc(-c3cn(Cc4ccc(Br)cc4)nn3)c2)cc1,MCF7,CCK-8,50 µM,72 h,viability,98.4%
O=C(Nc1ccc(Cl)cc1)Nc1ccc(-c2cn(Cc3cccc(Cl)c3)nn2)cc1,MCF7,CCK-8,50 µM,72 h,viability,98.2%
O=C(Nc1ccccc1/N=c1\cc(-c2ccc3c(c2)OCO3)oc2ccccc12)N1CCOCC1,MCF7,CCK-8,1 µM,,inhibition,12.9%
CN(C)CCNC(=O)c1ccc(-c2nc3ccc4[nH]ncc4c3c3c2CCCCC3)cc1,NOMO-1,,,72 h,GI50,2270 nM
O=C(NCc1cn(Cc2ccc(Br)cc2)nn1)Nc1ccc(Cl)cc1,MCF7,CCK-8,50 µM,72 h,viability,91.2%
Nc1ccccc1/N=c1\cc(-c2ccc3c(c2)OCO3)oc2ccccc12,MCF7,CCK-8,1 µM,,inhibition,7.65%
O=C(Nc1ccc(-c2cn(Cc3ccc(Cl)cc3)nn2)cc1)Nc1ccccc1Br,MCF7,CCK-8,50 µM,48 h,viability,99.3%
COc1ccc(NC(=O)Nc2cccc(-c3cn(Cc4ccc(Cl)cc4)nn3)c2)cc1,MCF7,CCK-8,50 µM,72 h,viability,104%
O=C(Nc1ccc(Cl)cc1)Nc1cccc(-c2cn(Cc3cccc(Cl)c3)nn2)c1,MCF7,CCK-8,50 µM,48 h,viability,92.3%
CN(C)CCNC(=O)c1ccc(-c2nc3ccc4[nH]ncc4c3c3c2CCCC3)cc1,NOMO-1,,,72 h,GI50,568 nM
